Measured values reported in ChEMBL document CHEMBL1151196, “Chemical constituents from the mangrove plant, Aegiceras corniculatum” (J Nat Prod, 2004).
In brackets after ≈: the same amount, converted by molar mass.

Tests used:
Format in all cases: functional, cell-based
[1] = tested on: HeLa; assay: Cytotoxicity against human HeLa cells after 48 hrs by MTT assay
Outline: (§1)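 Cells kept in RPMI-1640 with 10% FBS, penicillin and streptomycin, at 37 °C under 5% CO2. Seeded at 2000/mL and grown 24 h, then given serial dilutions (100 to 1 μg/mL; DMSO stock diluted in medium). Vehicle control was 0.1% DMSO. After 48 h, MTT added for 4 h. Formazan dissolved in acid-isopropanol and read at 570 nm. Run in triplicate.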

[2] = tested on: U-937; assay: Cytotoxicity against human U937 cells after 48 hrs by MTT assay; settings: U-937, 48 h; outline: as §1
[3] = tested on: HL-60; assay: Cytotoxicity against human HL60 cells after 48 hrs by MTT assay; settings: HL-60, 48 h; outline: as §1
[4] = tested on: Bel-7402; assay: Cytotoxicity against human Bel7402 cells after 48 hrs by MTT assay; settings: Bel-7402, 48 h; outline: as §1

| SMILES | IC50 [1] [µg/mL] | IC50 [2] [µg/mL] | IC50 [3] [µg/mL] | IC50 [4] [µg/mL] |
| --- | --- | --- | --- | --- |
| CCCCCCCCCCCC1=C(O)/C(=C2\C(=O)Oc3c2cc(OC)c(O)c3CCCCCCCCCCC)OC1=O | > 100 | > 100 | > 100 | > 100 |
| CCCCCCCCCCCC1=C(O)C(=O)c2c(CCCCCCCCCCC)cc(O)cc2C1=O | > 100 | > 100 | > 100 | > 100 |
| CCCCCCCCCc1cc(O)cc(O)c1OC | > 100 | > 100 | > 100 | > 100 |
| CCCCCCCCCCCC1=C(O)C(=O)C=C(OCC)C1=O | 3.9 (≈ 12.1 µM) | 1.3 (≈ 4.03 µM) | 2.5 (≈ 7.75 µM) | 2.7 (≈ 8.37 µM) |
| CCCCCCCCCCCC1=C(OC(C)=O)C(=O)C=C(OC)C1=O | > 100 | > 100 | > 100 | > 100 |
| CCCCCCCCCCCC1=CC(=O)C=C(OC)C1=O | > 100 | > 100 | > 100 | > 100 |
| CCCCCCCCCCCC1=C(O)C(=O)c2c(oc3c(CCCCCCCCCCC)c(O)c(OC)cc23)C1=O | > 100 | > 100 | > 100 | > 100 |
| CCCCCCCCCCCC1=C(O)C(=O)c2c(oc3cc(OC)c(O)c(CCCCCCCCCCC)c23)C1=O | > 100 | > 100 | > 100 | > 100 |
| CCCCCCCCCCCC1=C(O)C(=O)C=C(OC)C1=O [5-O-METHYLEMBELIN] | 9 (≈ 29.2 µM) | 1.5 (≈ 4.86 µM) | 3 (≈ 9.73 µM) | 3.6 (≈ 11.7 µM) |
| COc1cc2c(c(OC)c1OC)-c1ccc(OC)c(=O)cc1[C@@H](NC(C)=O)CC2 [COLCHICINE] |  | 0.1 (≈ 0.25 µM) |  | 0.4 (≈ 1 µM) |
